Results taken from ChEMBL document CHEMBL4138071, “Synthesis, antioxidant and antitumoral activities of 5'-arylchalcogeno-3-aminothymidine (ACAT) derivatives” (Medchemcomm, 2017).
The source made the active and inactive calls. The rule behind the calls is not given here.

Experiments:
5637 [1] = assay: Antiproliferative activity in human 5637 cells assessed as inhibition of cell growth incubated for 48 hrs by MTT assay; assay type: functional, cell-based; settings: Homo sapiens, 5637, 48 h
Summary of the method: (§1)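 Bladder carcinoma 5637 cells in log phase were grown in DMEM with 10% FBS at 37 °C, 5% CO2. They were seeded at 2 x 10^4 per well and treated 24 and 48 h, with DMSO up to 0.5% as vehicle. MTT was added for 3 h and A492 read. Inhibition = (1 − Abs treated/Abs control) x 100. Results are mean ± SEM.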

[2] = Antioxidant activity assessed as inhibition of Fe2+-induced phosphatidylcholine oxidation at 200 uM […] by TBARS assay; assay type: functional
[3] = Antioxidant activity assessed as DPPH radical scavenging activity at 1 mM incubated for 90 mins; assay type: functional
Summary of the method: (§2)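 Each compound mixed with 0.3 mM DPPH in ethanol. Most tests used 1 mM compound; the concentration curve covered final 0 - 1 mM. Absorbance at 518 nm was read every 30 min for 180 min. BHT served as positive control.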

[4] = Thiol peroxidase-like activity assessed as induction of hydrogen peroxide decomposition at 450 uM using benzenethiol incubated for 20 mins; assay type: functional
Summary of the method: (§3)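 This is a GPx-mimetic assay using benzenethiol (2.5 mM) instead of glutathione. The mix held ethanol, compound at final 0 - 450 μM or DMSO blank, and hydrogen peroxide (2.3 mM).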

[5] = Antioxidant activity assessed as inhibition of Fe2+-induced phosphatidylcholine oxidation incubated for 1 hr by TBARS assay; assay type: functional
[6] = Antioxidant activity assessed as DPPH radical scavenging activity at 0.5 mM measured at 21.33 +/- 0.6 mins; assay type: functional
Summary of the method: (§4)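 DPPH (0.3 mM) in ethanol was mixed with the test compound at final concentrations of 0–1 mM. Absorbance at 518 nm was read every 30 min for 180 min. BHT served as the positive control.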

[7] = Antioxidant activity assessed as DPPH radical scavenging activity at 0.25 mM measured at 22.5 +/- 0.87 mins; assay type: functional; summary of the method: as §4
5637 [8] = assay: Antiproliferative activity in human 5637 cells assessed as inhibition of cell growth incubated for 24 hrs by MTT assay; assay type: functional, cell-based; settings: Homo sapiens, 5637, 24 h; summary of the method: as §1
[9] = Toxicity in human leukocytes assessed as reduction in cell viability at 1 mM incubated for 3 hrs; assay type: cell-based; settings: 1000 µM
Summary of the method: (§5)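 Human leukocytes were isolated (2 x 10^6/mL) and incubated 3 h in Hank's buffer with 10% human plasma. Controls were DMSO 0.5% vehicle and 1 mM t-butyl hydroperoxide as positive control.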

[10] = Thiol peroxidase-like activity assessed as induction of hydrogen peroxide decomposition at 50 to 250 uM using benzenethiol incubated for 20 mins; assay type: functional; summary of the method: as §3
Mus musculus [11] = assay: Toxicity in Swiss mouse assessed as effect on spleen to body weight ratio level at 100 umol/kg, sc after 7 days; assay type: organism-based; settings: in vivo, 168 h
Summary of the method: (§6)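 Adult male Swiss mice were randomized into two groups, n = 4 each. They received a subcutaneous injection of 100 μmol/kg compound or DMSO vehicle (1 mL/kg).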

[12] = Antioxidant activity assessed as DPPH radical scavenging activity at 0.5 mM measured at 77.3 +/- 10.3 mins; assay type: functional; summary of the method: as §2
5637 [13] = assay: Cell cycle arrest in human 5637 cells assessed as reduction in accumulation at G1 phase at 12.5 uM by propidium iodide staining based flow cytometry; assay type: functional
Summary of the method: (§7)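 5637 cells were seeded at 1x10^5 and synchronized 24 h in serum-free medium. They were then treated 24 h at 12,5 µM. DNA content was measured by propidium iodide staining with a kit and flow cytometry.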

Mus musculus [14] = assay: Toxicity in Swiss mouse assessed as effect on kidney to body weight ratio level at 100 umol/kg, sc after 7 days; assay type: organism-based; settings: in vivo, 168 h; summary of the method: as §6
[15] = Antioxidant activity assessed as DPPH radical scavenging activity at 0.25 mM measured at 104.7 +/- 10.0 mins; assay type: functional; summary of the method: as §2
[16] = Antioxidant activity assessed as DPPH radical scavenging activity at 0.1 mM measured at >180 mins; assay type: functional; summary of the method: as §2
Mus musculus [17] = assay: Toxicity in Swiss mouse assessed as effect on food intake level at 100 umol/kg, sc measured over 7 days; assay type: organism-based; settings: in vivo, 168 h; summary of the method: as §6
Mus musculus [18] = assay: Toxicity in Swiss mouse assessed as effect on brain to body weight ratio level at 100 umol/kg, sc after 7 days; assay type: organism-based; settings: in vivo, 168 h; summary of the method: as §6
Mus musculus [19] = assay: Renal toxicity in Swiss mouse assessed as effect on creatinine level at 100 umol/kg, sc after 7 days; assay type: organism-based; settings: in vivo, 168 h; summary of the method: as §6
[20] = Antioxidant activity assessed as DPPH radical scavenging activity at 1 mM measured at 38.7 +/- 8.9 mins; assay type: functional; summary of the method: as §2
Mus musculus [21] = assay: Toxicity in Swiss mouse assessed as appearance of overt toxic signs at 100 umol/kg, sc measured over 7 days; assay type: organism-based; settings: in vivo, 168 h; summary of the method: as §6
Mus musculus [22] = assay: Hepatic toxicity in Swiss mouse assessed as effect on ALT level at 100 umol/kg, sc after 7 days; assay type: organism-based; settings: in vivo, 168 h; summary of the method: as §6
Mus musculus [23] = assay: Renal toxicity in Swiss mouse assessed as effect on urea level at 100 umol/kg, sc after 7 days; assay type: organism-based; settings: in vivo, 168 h; summary of the method: as §6
Mus musculus [24] = assay: Toxicity in Swiss mouse assessed as effect on body weight level at 100 umol/kg, sc measured over 7 days; assay type: organism-based; settings: in vivo, 168 h; summary of the method: as §6
[25] = Thiol peroxidase-like activity assessed as induction of hydrogen peroxide decomposition at 55 to 225 uM using benzenethiol in presence of thiophenol incubated for 20 mins; assay type: functional; summary of the method: as §3
5637 [26] = assay: Antiproliferative activity in human 5637 cells assessed as inhibition of cell growth at 6.25 to 12.5 uM incubated for 24 hrs by MTT assay; assay type: functional; summary of the method: as §1
[27] = Toxicity in human leukocytes assessed as reduction in cell viability at 100 uM incubated for 3 hrs; assay type: cell-based; summary of the method: as §5
5637 [28] = assay: Antiproliferative activity in human 5637 cells assessed as inhibition of cell growth at 6.25 to 12.5 uM incubated for 48 hrs by MTT assay; assay type: functional; summary of the method: as §1
Mus musculus [29] = assay: Toxicity in Swiss mouse assessed as effect on water intake level at 100 umol/kg, sc measured over 7 days; assay type: organism-based; settings: in vivo, 168 h; summary of the method: as §6
[30] = Toxicity in Swiss mouse assessed as mortality level at 100 umol/kg, sc measured over 7 days; assay type: organism-based; settings: in vivo, read-out: Activity; summary of the method: as §6
5637 [31] = assay: Cell cycle arrest in human 5637 cells assessed as increase in accumulation at subG1 phase at 12.5 uM by propidium iodide staining based flow cytometry; assay type: functional; summary of the method: as §7
Mus musculus [32] = assay: Toxicity in Swiss mouse assessed as effect on liver to body weight ratio level at 100 umol/kg, sc after 7 days; assay type: organism-based; settings: in vivo, 168 h; summary of the method: as §6
5637 [33] = assay: Cell cycle arrest in human 5637 cells assessed as increase in accumulation at S phase at 12.5 uM by propidium iodide staining based flow cytometry; assay type: functional; summary of the method: as §7
Mus musculus [34] = assay: Hepatic toxicity in Swiss mouse assessed as effect on AST level at 100 umol/kg, sc after 7 days; assay type: organism-based; settings: in vivo, 168 h; summary of the method: as §6

Cc1cn([C@H]2C[C@H](N)[C@@H](C[Se]c3ccc(Cl)cc3)O2)c(=O)[nH]c1=O
IC50 5637 [1]: > 100 µM
inhibition [2]: inactive
inhibition [3]: inactive

Cc1cn([C@H]2C[C@H](N)[C@@H](C[Se]c3ccccc3)O2)c(=O)[nH]c1=O
Activity [4]: Active
IC50 5637 [1]: > 100 µM
inhibition [2]: inactive
inhibition [3]: inactive

COc1ccc(SC[C@H]2O[C@@H](n3cc(C)c(=O)[nH]c3=O)C[C@@H]2N)cc1
Activity [4]: Active
IC50 5637 [1]: > 100 µM
inhibition [2]: inactive
inhibition [3]: inactive

Cc1c(C)c2c(c(C)c1O)CC[C@@](C)(CCC[C@H](C)CCC[C@H](C)CCCC(C)C)O2 [ALPHA-TOCOPHEROL]
IC50 [5]: 35.3 µM

Cc1ccccc1[Se]C[C@H]1O[C@@H](n2cc(C)c(=O)[nH]c2=O)C[C@@H]1N
Activity [4]: Active
IC50 5637 [1]: > 100 µM
inhibition [2]: inactive
inhibition [3]: inactive

Cc1cc(C(C)(C)C)c(O)c(C(C)(C)C)c1
inhibition [6]: 50%
inhibition [7]: 50%

Cc1ccc([Se]C[C@H]2O[C@@H](n3cc(C)c(=O)[nH]c3=O)C[C@@H]2N)cc1
Activity [4]: Active
IC50 5637 [1]: > 100 µM
inhibition [2]: inactive
inhibition [3]: inactive

Cc1ccc(SC[C@H]2O[C@@H](n3cc(C)c(=O)[nH]c3=O)C[C@@H]2N)cc1
IC50 5637 [1]: > 100 µM
inhibition [2]: inactive
inhibition [3]: inactive

Cc1cn([C@H]2C[C@H](N)[C@@H](CSc3ccccc3)O2)c(=O)[nH]c1=O
IC50 5637 [1]: > 100 µM
inhibition [2]: inactive
inhibition [3]: inactive

COc1ccc([Se]C[C@H]2O[C@@H](n3cc(C)c(=O)[nH]c3=O)C[C@@H]2N)cc1
Activity [4]: Active
IC50 5637 [1]: > 100 µM
inhibition [2]: inactive
inhibition [3]: inactive

Cc1cn([C@H]2C[C@H](N=[N+]=[N-])[C@@H](CO)O2)c(=O)[nH]c1=O [ZIDOVUDINE]
IC50 5637 [8]: 129 µM

Cc1cn([C@H]2C[C@H](N)[C@@H](CSc3ccc(Cl)cc3)O2)c(=O)[nH]c1=O
IC50 5637 [1]: > 100 µM
inhibition [2]: inactive
inhibition [3]: inactive

CC(C)(C)OO [TERT-BUTYL HYDROPEROXIDE]
Activity [9]: 40%

O=c1c2ccccc2[se]n1-c1ccccc1
Activity [10]: Active

Cc1cn([C@H]2C[C@H](N)[C@@H](C[Te]c3ccccc3)O2)c(=O)[nH]c1=O
Activity (Mus musculus [11]): Non-Toxic
inhibition [12]: 50%
Activity 5637 [13]: Active
Activity (Mus musculus [14]): Non-Toxic
inhibition [15]: 50%
inhibition [16]: 50%
Activity (Mus musculus [17]): Non-Toxic
Activity (Mus musculus [18]): Non-Toxic
Activity [4]: Active
Activity (Mus musculus [19]): Non-Toxic
inhibition [20]: 50%
Activity (Mus musculus [21]): Non-Toxic
Activity (Mus musculus [22]): Non-Toxic
Activity (Mus musculus [23]): Non-Toxic
IC50 [5]: 4.67 µM
IC50 5637 [1]: 7.94 µM
Activity (Mus musculus [24]): Non-Toxic
Activity [25]: Active
growth inhibition (GI) 5637 [26]: >50%
Activity [27]: Non-Toxic
growth inhibition (GI) 5637 [28]: >50%
Activity (Mus musculus [29]): Non-Toxic
IC50 5637 [8]: 6.61 µM
mortality at 168 h [30]: 25%
Activity 5637 [31]: inactive
Activity (Mus musculus [32]): Non-Toxic
inhibition [2]: Active
Activity 5637 [33]: Active
inhibition [3]: Active
Activity (Mus musculus [34]): Non-Toxic

c1ccc([Se][Se]c2ccccc2)cc1
IC50 [5]: 233 µM
Activity [10]: Active
